Columns and labels:
[1] = Lipophilicity, logD of compound at pH 7.4 by retention time-based reverse phase chromatographic analysis; format: physicochemical; conditions: buffer
[2] = system: Cortex; experiment: Drug uptake in APP-transgenic Tg2576 mouse cortex at 3 to 6 mg/kg, po administered as single dose after 18 hrs by LC/MS/MS analysis; format: ADME, organism-based; conditions: in vivo, BLD = below limit of detection
[3] = system: Plasma; experiment: Drug uptake in APP-transgenic Tg2576 mouse plasma at 3 to 6 mg/kg, po administered as multiple dose by LC/MS/MS analysis; format: ADME, organism-based; conditions: in vivo
[4] = Drug uptake in C57BL/6J mouse plasma at 6 mg/kg, po after 3 hrs by LC/MS/MS analysis; format: ADME, organism-based
Procedure, shortened: (§1)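 Male C57BL/6J mice, 9 weeks old, fed, n = 3, given a single oral dose of 6 mg/kg in 0.5% methylcellulose. Plasma and cortex collected at 3 h. Cortex homogenized in saline. Samples deproteinized with MeCN containing an internal standard, then diluted in ammonium formate/acetonitrile with 0.2% formic acid for analysis.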

[5] = system: Cortex; experiment: Drug uptake in APP-transgenic Tg2576 mouse cortex at 3 to 6 mg/kg, po administered as multiple dose by LC/MS/MS analysis; format: ADME, organism-based; conditions: in vivo
[6] = Drug uptake in C57BL/6J mouse cortex at 6 mg/kg, po after 3 hrs by LC/MS/MS analysis; format: ADME, organism-based; conditions: read-out: Drug uptake; procedure, shortened: as §1

SMILES | chromatographic logD [1] | other results
COc1cc(-c2nnc3n2CCCC32COc3ccccc3N(CC(F)(F)F)C2=O)ccc1-c1cnc(C)o1 (configuration not stated) | 2.5 | –
COc1cc(-c2nnc3n2CCCC3(Oc2cc(F)c(F)c(F)c2)C(C)(C)O)ccc1-c1cnc(C)o1 (configuration not stated) | 3.2 | –
COc1cc(-c2nnc3n2CCCC32OCc3c(cccc3C(F)(F)F)N(CC(F)(F)F)C2=O)ccc1-c1cnc(C)o1 (configuration not stated) | 2.9 | –
COc1cc(-c2nnc3n2CCCC32Cc3ccccc3N(CC(F)(F)F)C2=O)ccc1-c1cnc(C)o1 (configuration not stated) | 2.4 | –
COc1cc(-c2nnc3n2CCCC3(Oc2ccc(F)c(F)c2)C(C)(C)O)ccc1-c1cnc(C)o1 (configuration not stated) | 2.8 | –
COc1cc(-c2nnc3n2CCCC3(Cc2ccc(F)c(F)c2)C(N)=O)ccc1-c1cnc(C)o1 (configuration not stated) | 2.3 | –
COc1cc(-c2nnc3n2CCCC32OCc3c(Cl)cccc3N(CC(F)(F)F)C2=O)ccc1-c1cnc(C)o1 (configuration not stated) | 2.8 | –
COc1cc(-c2nnc3n2CCCC3(CO)Cc2ccc(F)c(F)c2)ccc1-c1cnc(C)o1 (configuration not stated) | 2.5 | –
COc1cc(-c2nnc3n2CCCC3(CNC(C)=O)c2ccc(Cl)c(Cl)c2)ccc1-c1cnc(C)o1 (configuration not stated) | 3.2 | –
COc1cc(-c2nnc3n2CCCC3(CN)c2ccc(Cl)c(Cl)c2)ccc1-c1cnc(C)o1 (configuration not stated) | 3.1 | –
COc1cc(-c2nnc3n2CCCC32OCc3ccccc3N(CC(F)(F)F)C2=O)ccc1-c1cnc(C)o1 (configuration not stated) | 2.2 | –
COc1cc(-c2nnc3n2CCCC32C(=O)N(CC(F)(F)F)c3ccccc32)ccc1-c1cnc(C)o1 (configuration not stated) | 2.2 | –
COc1cc(-c2nnc3n2CCCC3(c2ccc(Cl)c(Cl)c2)C(C)(C)O)ccc1-c1cnc(C)o1 (configuration not stated) | 3.7 | –
COc1cc(-c2nnc3n2CCC[C@]3(Oc2cc(F)c(F)c(F)c2)C(C)(C)O)ccc1-c1cnc(C)o1 | 3.2 | Drug uptake [2]: BLD; Drug uptake [3]: Not Active; concentration at 3 h [4]: 3310 ng/mL; Drug uptake [5]: Not Active; concentration at 3 h [6]: 677 ng/g
COc1cc(-c2nnc3n2CCC[C@@]3(Oc2cc(F)c(F)c(F)c2)C(C)(C)O)ccc1-c1cnc(C)o1 | 3.2 | –
COc1cc(-c2nnc3n2CCCC3(Cc2ccc(F)c(F)c2)C(C)=O)ccc1-c1cnc(C)o1 (configuration not stated) | 2.6 | –
COc1cc(-c2nnc3n2CCCC3(OC)c2ccc(Cl)c(Cl)c2)ccc1-c1cnc(C)o1 (configuration not stated) | 3.7 | –
COc1cc(-c2nnc3n2CCCC3(c2ccc(F)c(F)c2)C(C)(C)O)ccc1-c1cnc(C)o1 (configuration not stated) | 2.9 | –
COc1cc(-c2nnc3n2CCCC3(O)c2ccc(Cl)c(Cl)c2)ccc1-c1cnc(C)o1 (configuration not stated) | 2.9 | –
COc1cc(-c2nnc3n2CCCC3(Cc2ccc(F)c(F)c2)C(C)(C)O)ccc1-c1cnc(C)o1 (configuration not stated) | 3 | –
COc1cc(-c2nnc3n2CCCC3(Cc2ccc(F)c(F)c2)C(=O)N(C)CC(F)(F)F)ccc1-c1cnc(C)o1 (configuration not stated) | 2.9 | –
COc1cc(-c2nnc3n2CCCC3(Cc2ccc(F)c(F)c2)C(=O)NCC(F)(F)F)ccc1-c1cnc(C)o1 (configuration not stated) | 3 | –
